From ChEMBL document CHEMBL3046018, “Design, syntheses and 3D-QSAR studies of novel N-phenyl pyrrolidin-2-ones and N-phenyl-1H-pyrrol-2-ones as protoporphyrinogen oxidase inhibitors” (Bioorg Med Chem, 2010)

What was measured:
[1] = system: Setaria viridis; experiment: Herbicidal activity against Setaria viridis assessed as growth inhibition at 150 g ai/ha using post-emergence protocol under greenhouse conditions measured 15 days after compound treatment; format: functional; conditions: 360 h, read-out: GI
In short: (§1)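 Grass weeds were grown in pots in the greenhouse and sprayed post-emergence at the 1-leaf stage. The spray was formulation concentrate diluted in water. Soil was clay, pH 6.5, 1.6% organic matter, 37.3% clay particles, CEC 12.1 mol/kg. The g.ai/ha rate was active ingredient over pot surface area. Controls were untreated and DMF-treated seedlings.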

[2] = system: Eclipta prostrata; experiment: Herbicidal activity against Eclipta prostrata assessed as growth inhibition at 150 g ai/ha using post-emergence protocol under greenhouse conditions measured 15 days after compound treatment; format: functional; conditions: 360 h, read-out: GI
In short: (§2)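 Post-emergence greenhouse spray on pot-grown broadleaf weeds at the 2-leaf stage. Formulation concentrates were diluted with water. Soil was clay, pH 6.5, 1.6% organic matter, 37.3% clay particles, CEC 12.1 mol/kg. The rate was total active ingredient divided by pot surface area. Untreated seedlings and DMF-treated seedlings served as controls.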

[3] = system: Digitaria sanguinalis; experiment: Herbicidal activity against Digitaria sanguinalis (hairy crabgrass) assessed as growth inhibition at 150 g ai/ha using post-emergence protocol under greenhouse conditions measured 15 days after compound treatment; format: functional; conditions: 360 h, read-out: GI; in short: as §1
[4] = system: Echinochloa crus-galli; experiment: Herbicidal activity against Echinochloa crus-galli (barnyard grass) assessed as growth inhibition at 150 g ai/ha using post-emergence protocol under greenhouse conditions measured 15 days after compound treatment; format: functional; conditions: 360 h, read-out: GI; in short: as §1
[5] = biological target: T1, Protoporphyrinogen oxidase (Homo sapiens, UniProt P50336); experiment: Inhibition of Homo sapiens (human) protoporphyrinogen oxidase
T1 sequence (P50336 whole entry): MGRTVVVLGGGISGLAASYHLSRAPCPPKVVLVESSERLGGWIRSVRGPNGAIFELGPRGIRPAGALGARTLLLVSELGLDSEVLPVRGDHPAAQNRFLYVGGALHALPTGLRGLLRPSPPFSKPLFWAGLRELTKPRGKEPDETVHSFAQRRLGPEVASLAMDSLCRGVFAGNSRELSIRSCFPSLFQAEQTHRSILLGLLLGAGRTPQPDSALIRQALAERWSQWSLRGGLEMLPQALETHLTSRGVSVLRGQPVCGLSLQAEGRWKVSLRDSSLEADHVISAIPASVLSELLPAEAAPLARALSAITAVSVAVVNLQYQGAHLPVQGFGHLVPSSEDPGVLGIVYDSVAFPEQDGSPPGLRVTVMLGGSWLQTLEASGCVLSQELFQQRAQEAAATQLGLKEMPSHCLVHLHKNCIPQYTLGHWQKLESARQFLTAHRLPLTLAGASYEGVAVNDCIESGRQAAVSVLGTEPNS

[6] = system: Brassica juncea; experiment: Herbicidal activity against Brassica juncea assessed as growth inhibition at 150 g ai/ha using post-emergence protocol under greenhouse conditions measured 15 days after compound treatment; format: functional; conditions: 360 h, read-out: GI; in short: as §2
[7] = system: Chenopodium album; experiment: Herbicidal activity against Chenopodium album assessed as growth inhibition at 150 g ai/ha using post-emergence protocol under greenhouse conditions measured 15 days after compound treatment; format: functional; conditions: 360 h, read-out: GI; in short: as §2
[8] = system: Amaranthus retroflexus; experiment: Herbicidal activity against Amaranthus retroflexus assessed as growth inhibition at 150 g ai/ha using post-emergence protocol under greenhouse conditions measured 15 days after compound treatment; format: functional; conditions: 360 h, read-out: GI; in short: as §2

Structure (SMILES) | Ki ([5]; read-out: Ki) | Ki ([5]; read-out: pKi (converted)) | inhibition of growth at 150 g/ha [1] | inhibition of growth at 150 g/ha [2] | inhibition of growth at 150 g/ha [3] | inhibition of growth at 150 g/ha [4] | inhibition of growth at 150 g/ha [6] | inhibition of growth at 150 g/ha [7] | inhibition of growth at 150 g/ha [8]
O=C1C2CCCCC2C(O)N1c1cc(OC2CCCC2)c(Cl)cc1F (stereo unspecified) | 24.6 µM | – | < 50% | < 50% | < 50% | < 50% | < 50% | < 50% | < 50%
COc1cc(N2C(=O)C3CCCCC3C2O)c(F)cc1Cl (stereo unspecified) | 131 µM | – | < 50% | < 50% | < 50% | < 50% | < 50% | < 50% | < 50%
C#CCOc1cc(N2C(=O)C3CCCCC3C2O)c(F)cc1Cl (stereo unspecified) | 63.6 µM | – | < 50% | < 50% | < 50% | < 50% | < 50% | < 50% | < 50%
C=CCOc1cc(N2C(=O)C3CCCCC3C2O)c(F)cc1Cl (stereo unspecified) | 44.8 µM | 45.7 µM | < 50% | < 50% | < 50% | < 50% | < 50% | < 50% | < 50%
CC(C)Oc1cc(N2CC3=C(CCCC3)C2=O)c(F)cc1Cl | 0.69 µM | – | 50% | > 80% | < 50% | < 50% | > 80% | > 80% | 100%
Nc1cc(N2CC3=C(CCCC3)C2=O)ccc1Cl | 27.6 µM | – | < 50% | < 50% | < 50% | < 50% | < 50% | < 50% | < 50%

Now from value to molecule, other results behind:

Ki ([5]; read-out: Ki) | Ki ([5]; read-out: pKi (converted)) | Structure (SMILES) | inhibition of growth at 150 g/ha [1] | inhibition of growth at 150 g/ha [2] | inhibition of growth at 150 g/ha [3] | inhibition of growth at 150 g/ha [4] | inhibition of growth at 150 g/ha [6] | inhibition of growth at 150 g/ha [7] | inhibition of growth at 150 g/ha [8]
3.3 µM | – | CCOC(=O)C(C)Oc1cc(N2C(=O)C3CCCCC3C2=O)c(F)cc1Cl (stereo unspecified) | < 50% | > 80% | < 50% | < 50% | 50% | 50% | 100%
47.4 µM | – | CC(C)Oc1cc(N2C(=O)C3CCCCC3C2O)c(F)cc1Cl (stereo unspecified) | < 50% | < 50% | < 50% | < 50% | < 50% | < 50% | < 50%
124 µM | – | CCOC(=O)COc1cc(N2C(=O)C3CCCCC3C2O)c(F)cc1Cl (stereo unspecified) | < 50% | < 50% | < 50% | < 50% | < 50% | < 50% | < 50%
48.1 µM | – | CCOC(=O)C(C)Oc1cc(N2C(=O)C3CCCCC3C2O)c(F)cc1Cl (stereo unspecified) | < 50% | < 50% | < 50% | < 50% | < 50% | < 50% | < 50%
